RAD52 inh: RAD52 (human) annealing inhibition | P43351 | recombinant RAD52 DNA annealing, FRET fluorescence | inhibition, % at 18.7 µM | 0.46% of 360,000 active;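 active means every replicate showing at least 50% inhibition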
S100A4 inh HTS: inhibitors of human S100A4 binding to myosin IIA peptide; 0.14% of 360,000 active; inhibition, % at 10.7 µM; S100A4/TAMRA-MyoIIA peptide fluorescence polarization;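 active means mean inhibition of at least 70% across replicates, with every replicate also reaching that level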
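Material: S100A4 monomer protein / Buffer or medium: 50 mM HEPES pH 7.2, 10 mM CaCl2, 100 mM KCl / Times: 5 min incubation before reading / Benchmarks: neutral control DMSO, positive control TFP / Reagent: labelled myosin peptide probe, 5 nM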
dFosB activator: activators of mouse delta FosB homodimer; purified delta FosB, TAMRA-CDK5 oligo fluorescence polarization; percent of positive-control signal above neutral wells; activation, % at 25 µM; 0.99% of 340,000 active; AID 493131;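 active means mean activation above about 17%, with every replicate also reaching it, limit read from the data, passing the limit was not always enough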
MLL AF4-AF9 inh: blocks AF4 peptide binding to human AF9; P42568; AlphaScreen, biotin-AF4 peptide binding to FLAG-AF9; inhibition, % at 10 µM; 0.47% of 350,000 active;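 active means every replicate reaching a set inhibition limit, whatever the replicate mean, cut at about 25% in these data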;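 further: 0% = plate neutral control median and 100% = total signal loss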
RAD54 branch: inhibitors of human RAD54 branch migration; AID 602329; 0.14% of 360,000 active; RAD54 Holliday junction branch migration, FAM/BHQ fluorescence; inhibition, % at 10.4 µM; Q92698;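 active means mean normalized replicate activity at least 40 and at least half of replicates scoring 40 or more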;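 further: 0% = median of neutral control wells and 100% = median of positive control wells; inhibitors cause a drop in the FAM fluorescence signal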
Target sequence (Q92698 whole entry, looked up): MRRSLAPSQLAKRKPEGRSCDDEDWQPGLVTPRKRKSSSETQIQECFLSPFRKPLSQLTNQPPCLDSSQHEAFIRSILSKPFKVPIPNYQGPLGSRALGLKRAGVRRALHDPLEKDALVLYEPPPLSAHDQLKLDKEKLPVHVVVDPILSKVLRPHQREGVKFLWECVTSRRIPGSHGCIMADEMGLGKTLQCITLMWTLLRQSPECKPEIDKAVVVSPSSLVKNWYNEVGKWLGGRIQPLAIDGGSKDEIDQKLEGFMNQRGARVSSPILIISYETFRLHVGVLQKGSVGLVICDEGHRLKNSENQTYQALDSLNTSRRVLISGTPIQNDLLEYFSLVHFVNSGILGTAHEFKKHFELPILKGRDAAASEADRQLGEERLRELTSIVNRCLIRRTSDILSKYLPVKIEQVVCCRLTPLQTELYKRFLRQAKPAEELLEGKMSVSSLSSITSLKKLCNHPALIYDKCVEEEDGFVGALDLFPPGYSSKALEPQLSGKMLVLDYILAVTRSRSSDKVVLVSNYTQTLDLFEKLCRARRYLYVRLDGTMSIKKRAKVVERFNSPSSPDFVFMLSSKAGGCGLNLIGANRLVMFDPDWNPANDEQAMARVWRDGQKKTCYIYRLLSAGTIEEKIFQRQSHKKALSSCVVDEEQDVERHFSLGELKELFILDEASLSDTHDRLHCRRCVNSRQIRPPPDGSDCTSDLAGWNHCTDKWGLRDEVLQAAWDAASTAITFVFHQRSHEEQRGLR
DNA binder FP: DNA binding artifact in RAD52 counter-screen; shares compounds with RAD52 inh; Salmon sperm DNA/acridine orange FP displacement; AC50, µM; 8% of 1,000 active;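 active means fitted half-maximal concentration for signal loss at or below twice the highest dose tested, in every separate run, actives reach about 64 µM in these data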
* marks the source's active call; other numbers are inactive results; i = inactive; ? = inconclusive; / = no result shown; ! = a repeat was not active. Sampled rows, rich in hits. Any-hit rate of the full collection: about 1.5%.

SMILES	RAD52 inh	S100A4 inh HTS	dFosB activator	MLL AF4-AF9 inh	RAD54 branch	DNA binder FP
CCC1CCCCN1CCCNC(=O)C1CCN(c2nnc(-n3cccc3)s2)CC1 (stereo unspecified)	20	-4	-4	9	-5	/
CC(C)(C)C(=O)Cn1c(=N)n(Cc2ccccc2)c2ccccc21	/	/	-9	/	/	/
O=C(CS(=O)(=O)Cc1ccccc1)Nc1nc2ccccc2s1	/	/	-1	/	-4	/
COc1cc(NC(=O)c2ccc(N3CC4CC(C3)c3cccc(=O)n3C4)c(NC(=O)c3ccncc3)c2)cc(OC)c1OC (stereo unspecified)	85*	1	-4	0	2	i
CCOCCCNCc1ccc(OC)cc1	/	/	1	/	0	/
N#Cc1cc2ccncc2c2ccccc12	-6	1	/	-2	0	/
COc1cc2nc(Nc3ccc(C)c(Cl)c3)nc(N)c2cc1OC	73*	6	59*	33*	-4	i
C[C@H]1CN([C@@H](C)CO)S(=O)(=O)c2ccc(/C=C/c3ccccc3)cc2O[C@@H]1CN(C)C(=O)Nc1ccc(F)cc1	21	-1	/	3	8	/
Cc1ccc2sc(N(CCCN(C)C)C(=O)CN3C(=O)c4ccccc4C3=O)nc2c1C	69*	-3	12	16	20	i
Cc1ccc[n+](CC(=O)Nc2ccc(N(C)C)cc2)c1	78*	-27	-4	4	-6	i
C#CCOCCOCCOCCNc1nc(N2CCN(C(=O)[C@H]([C@@H](C)CC)n3cc([C@@H](N)CO)nn3)CC2)nc(N2CCN(C(=O)[C@H](CCCCN)n3cc([C@@H](N)C(C)CC)nn3)CC2)n1 (stereo partly specified)	57*	1	-8	17	-12	i
C[C@H](CO)N1C[C@H](C)[C@H](CN(C)Cc2ccc(C(=O)O)cc2)Oc2ncc(C3=CCCCC3)cc2C1=O	13	8	/	-5	2	/
CCOc1ccc(CCN2C(=S)N([C@@H](Cc3ccc(O)cc3)CN3CCC[C@@H]3CN3C(=S)NC[C@@H]3Cc3ccccc3)C[C@@H]2CC(C)C)cc1	51*	-2	/	2	-1	i
CCOC(=O)c1c(CSc2ccc(CC)cc2)oc2ccc(O)c(CN(C)C)c12	58*	-9	3	23	30	i
Cc1cccc(OCC(=O)Nc2nc3ccc([N+](=O)[O-])cc3s2)c1C	/	/	-5	/	-4	/
Cc1ccc2c(c1)c1c(n2CC(O)Cn2c(C)nc3ccccc32)CCCC1 (stereo unspecified)	41	1	5	-1	-8	/
CCN(CC)CCNC(=O)C(=O)NCC1OCCN1S(=O)(=O)c1cccs1 (stereo unspecified)	54*	-7	0	18	-7	i
CCNC(=O)Nc1ccc2c(c1)C(=O)N(C)[C@@H]1CC[C@H](CC(=O)NC3CCCCC3)O[C@@H]1CO2	0	5	/	-2	2	/
C[C@H](CO)N1C[C@H](C)[C@H](CN(C)CC2CC2)Oc2ccc(NC(=O)C3CC3)cc2CC1=O	3	15	/	0	-2	/
CN1CCN(CCCNC(=O)c2ccc(/C=C3/Sc4ccccc4N(Cc4cccc(Cl)c4)C3=O)cc2)CC1	68*	-3	-367	27*	10	i
COc1ccc(C2c3ccc4ccccc4c3Oc3ncn(CCN(C)C)c(=N)c32)cc1 (stereo unspecified)	57*	-2	-10	19	4	i
C/C(=C\CNc1ncnc2nc[nH]c12)CO	0	-18	-4	-10	6	/
CN1C(=O)c2cc(NC(=O)Nc3cccc(Cl)c3)ccc2OC[C@H]2O[C@@H](CC(=O)O)CC[C@H]21	9	1	/	0	-5	/
Cc1ccc(S(=O)(=O)N[C@H]2CC[C@@H](CC(=O)N3CCN(c4ccccc4)CC3)O[C@@H]2CO)cc1	1	4	/	0	-7	/
CC1=Nc2cc(C(=O)NCCCN3CCN(C)CC3)ccc2Sc2ccc(C)cc21	77*	-8	-4	27*	9	i
SMILES	RAD52 inh	S100A4 inh HTS	dFosB activator	MLL AF4-AF9 inh	RAD54 branch	DNA binder FP
Cc1noc(C)c1NC(=O)Nc1cccc2c1O[C@H](CN(C)C(=O)Nc1ccc3c(c1)OCO3)[C@H](C)CN([C@H](C)CO)C2=O	5	22	/	-1	-2	/
O=C(C[C@H]1CC[C@H]2[C@@H](COC[C@@H](O)CN2Cc2ccncc2)O1)NCC1CC1	-8	-8	/	-1	5	/
CC(C)C#Cc1cnc2c(c1)C(=O)N([C@@H](C)CO)C[C@H](C)[C@@H](CN(C)C(=O)Nc1ccc(F)cc1)O2	10	-3	/	-15	-14	/
CCCNC(=O)Nc1ccc2c(c1)C(=O)N(C)C[C@H](OC)[C@H](C)CN(C(=O)c1ccccc1F)[C@H](C)CO2	7	-7	/	-15	0	/
Cc1cccc(S(=O)(=O)N2CC[C@@H]3[C@@H](CO)N(C)c4ccc(-c5ccc(C#N)cc5)cc4[C@@H]32)c1	16	-2	/	-10	5	/
COc1cc2nc(Nc3ccc(C)c(C)c3)nc(N)c2cc1OC	91*	-3	105*	26*	34	i
Oc1c(CN2CCOCC2)cc(CN2CCOCC2)c(O)c1O	61*	1	0	-4	1	i
Cc1noc(C)c1S(=O)(=O)Nc1cccc2c1O[C@@H](CN(C)C(=O)NC(C)C)[C@@H](C)CN([C@@H](C)CO)C2=O	-22	0	/	-4	-1	/
CO[C@@H]1CN(C)C(=O)c2cc(NC(=O)C3CC3)ccc2OC[C@@H](C)N(C(=O)Nc2ccc(C(F)(F)F)cc2)C[C@H]1C	-7	-4	/	0	2	/
CCN1CCN(Cc2ccc(NC(=O)c3cc(NC(=O)c4ccno4)cc(OC)c3)cc2C(F)(F)F)CC1	57*!	-7	-41	14	1	i
COc1ccccc1NC(=O)Nc1ccc2c(c1)CCC2	-10	-1	-2	-1	8	/
Nc1ccc(N2CCN(CCCCN3C(=O)C4CCCN4C3=O)CC2)cc1 (stereo unspecified)	101*	8	9	49*	/	i
C[n+]1c2n(c3ccccc31)N=C(c1cc(C(C)(C)C)c(O)c(C(C)(C)C)c1)CS2	60*	-18	-24	27*	/	i
CCc1cccc2c1Sc1ccccc1CC2N1CCNCC1 (stereo unspecified)	55*	6	-5	15	/	i
CCN(CC)CCN1CCn2c3c(c4cc(C)ccc42)CCCC31 (stereo unspecified)	63*	-1	4	27*	/	i
COc1cccc(NC(=O)N[C@H]2C=C[C@H](CC(=O)Nc3ccccc3)O[C@H]2CO)c1	-10	8	/	-6	/	/
COc1ccc2c3c([nH]c2c1)[C@H](CO)N(Cc1ccccc1)CC31CN(C(=O)c2cccnc2)C1	-15	7	/	0	/	/
C[C@@H]1CCCCO[C@@H](CN(C)C(=O)CCCN(C)C)[C@@H](C)CN([C@H](C)CO)C(=O)c2cc(NS(=O)(=O)c3cn(C)cn3)ccc2O1	5	11	/	2	0	/
CCN(CC)CCNc1nc(-c2cccs2)c(CC(=O)O)s1	88*	-4	12	7	-2	i
O=C1CCCCC1	91*	3	0	/	-4	i
Oc1ccc(C[C@H]2CNC(=S)N2CC2CCCN2C[C@H](Cc2ccc(O)cc2)N2C[C@H](Cc3ccc(O)cc3)N(CC3CCCCC3)C2=S)cc1 (stereo partly specified)	55*	-20	8	1	-6	i
NC(=NCc1ccccc1)NC(=O)c1nc(Cl)c(N)nc1N	50*	-5	1	8	?	i
